# pPAFAH inh – pPAFAH (human) enzyme inhibition; Q13093; recombinant pPAFAH, FP-rhodamine probe fluorescence polarization; inhibition, % at 3.39 µM; actives 1.5% (n = 330,000); AID 463082;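 active means inhibition above the mean inhibition across the screen plus 3 SD, cut at about 25% in these data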;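 further: inhibitors block binding of the rhodamine activity-based probe so polarization drops; 0% = enzyme with DMSO and 100% = wells lacking pPAFAH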
# IMP-1 inh-1 – inhibitors of Pseudomonas aeruginosa IMP-1 metallo-beta-lactamase | inhibition, % at 5.6 µM | actives 0.45% (n = 290,000) | purified IMP-1, nitrocefin hydrolysis, epi-absorbance fluorescence;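 active means inhibition above the mean plus 3 SD of all compounds in the same screening run, cut at about 4.5% in these data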;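 further: 0% = IMP-1 with DMSO and 100% = DMSO wells lacking enzyme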
#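 System: Purified recombinant IMP-1 metallo-beta-lactamase enzyme | Measured by: Fluorescence quenching readout, ex 480/em 530 nm | Replication: Singlicate | Incubation: 15 min preincubation plus 25 min reaction at 25 °C | Evaluation: Percent inhibition from optical density relative to buffer-blank wells | Benchmarks: DMSO with and without IMP-1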
# PAFAH2 FP inh – inhibitors of human PAFAH2; recombinant PAFAH2, FP-rhodamine activity probe, fluorescence polarization; inhibition, % at 3.39 µM; actives 0.99% (n = 340,000); AID 492956;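 active means inhibition above the mean over all tested compounds plus 3 SD, cut at about 30% in these data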;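 further: inhibitors block probe labeling of enzyme so polarization drops; 0% = enzyme with DMSO and 100% = wells lacking PAFAH2 protein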
# VIM-2 inhibitor – blocks Pseudomonas aeruginosa VIM-2 metallo-beta-lactamase; inhibition, % at 5.6 µM; purified VIM-2, nitrocefin hydrolysis, epi-absorbance fluorescence; actives 0.89% (n = 290,000);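 active means inhibition above the mean of all tested compounds plus 3 SD, cutoff set per screening run, cut at about 7.5% in these data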;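 further: red hydrolysis product quenches plate fluorescence so inhibitors raise well fluorescence; 0% = enzyme with DMSO and 100% = DMSO without enzyme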
# PAFAH1B2 FP inh – inhibitors of human PAFAH1B2. P68402. recombinant PAFAH1B2, FP-rhodamine activity probe, fluorescence polarization. inhibition, % at 3.39 µM. actives 1.2% (n = 340,000);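 active means inhibition above the mean of all tested compounds plus 3 SD, cut at about 24% in these data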;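 further: 0% = enzyme with DMSO and 100% = wells lacking PAFAH1B2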
# Target sequence (P68402 whole entry, looked up): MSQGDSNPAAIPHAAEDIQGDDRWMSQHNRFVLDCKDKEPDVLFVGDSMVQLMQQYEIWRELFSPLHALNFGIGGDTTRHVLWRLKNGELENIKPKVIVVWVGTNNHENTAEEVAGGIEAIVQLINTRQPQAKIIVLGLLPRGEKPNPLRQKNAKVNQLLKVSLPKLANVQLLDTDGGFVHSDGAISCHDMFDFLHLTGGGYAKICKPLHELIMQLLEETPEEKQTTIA
# PAFAH1B3 FP inh – blocks human PAF acetylhydrolase 1B catalytic subunit 3 | Q15102 | recombinant PAFAH1B3, FP-rhodamine probe, fluorescence polarization | inhibition, % at 3.39 µM | actives 0.28% (n = 340,000);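 active means inhibition above the screen-wide average of all tested compounds plus 3 SD, cut at about 25% in these data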;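 further: 0% = enzyme with DMSO only and 100% = wells lacking PAFAH1B3 protein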
# Target sequence (Q15102 whole entry, looked up): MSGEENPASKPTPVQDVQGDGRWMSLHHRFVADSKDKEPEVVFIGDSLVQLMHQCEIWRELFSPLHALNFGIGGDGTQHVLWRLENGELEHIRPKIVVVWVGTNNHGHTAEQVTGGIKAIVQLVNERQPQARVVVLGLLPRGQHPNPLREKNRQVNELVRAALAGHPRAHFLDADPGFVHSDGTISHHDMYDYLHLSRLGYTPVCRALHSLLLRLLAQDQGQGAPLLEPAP
# IMP-1 inh-2 – selectivity counter-screen for VIM-2 inhibitors: IMP-1 metallo-beta-lactamase inhibitors; purified IMP-1, nitrocefin hydrolysis, epi-absorbance fluorescence; shares compounds with VIM-2 inhibitor; 1,300 tested, under 10 active; AID 1856; inhibition, % at 5.6 µM; call rule not given here;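 further: 0% = enzyme with vehicle and 100% = vehicle without enzyme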
# VIM-2 FRET ctr – VIM-2 FRET inhibition, artifact counter-screen; shares compounds with VIM-2 inhibitor; purified VIM-2, CCF2 FRET substrate hydrolysis; inhibition, % at 5.6 µM; actives 23% (n = 1,300);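 active means inhibition above the mean of all tested compounds plus 3 SD, cut at about 19% in these data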;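 further: 0% = VIM-2 plus DMSO and 100% = no enzyme wells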
# TEM-1 counter – TEM-1 inhibition, counter-screen for VIM-2 inhibitors; Purified TEM-1, nitrocefin hydrolysis, epi-absorbance fluorescence; inhibition, % at 5.6 µM; actives 3% (n = 1,300); AID 1866; shares compounds with VIM-2 inhibitor;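 active means inhibition above that campaign's mean inhibition plus 3 SD, cut at about 0.46% in these data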;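 further: 0% = TEM-1 with DMSO and 100% = TEM-1 with 100 µM potassium clavulanate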
# Target sequence (P62593 whole entry, looked up): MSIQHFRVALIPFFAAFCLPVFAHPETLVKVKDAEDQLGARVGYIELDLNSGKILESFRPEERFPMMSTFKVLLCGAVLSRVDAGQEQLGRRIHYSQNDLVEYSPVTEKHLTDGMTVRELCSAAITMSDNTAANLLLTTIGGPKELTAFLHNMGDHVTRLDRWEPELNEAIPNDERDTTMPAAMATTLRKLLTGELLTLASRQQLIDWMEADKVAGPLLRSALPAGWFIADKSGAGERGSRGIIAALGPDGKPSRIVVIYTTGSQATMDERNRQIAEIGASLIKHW
# VIM-2 inh conf – confirmation of P. aeruginosa VIM-2 metallo-beta-lactamase inhibitors. shares compounds with VIM-2 inhibitor. purified VIM-2, nitrocefin hydrolysis, epi-absorbance. inhibition, % at 5.6 µM. actives 96% (n = 1,300);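 active means inhibition of the VIM-2 beta-lactamase enzyme above about 11% from the earlier first-round screen, limit read from the data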;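 further: 0% = VIM-2 with DMSO and 100% = buffer wells without enzyme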
# Active calls of the source: *; / = no result given. An excerpt weighted towards active compounds, which were near 3.6% of everything screened.
SMILES,pPAFAH inh,IMP-1 inh-1,PAFAH2 FP inh,VIM-2 inhibitor,PAFAH1B2 FP inh,PAFAH1B3 FP inh,IMP-1 inh-2,VIM-2 FRET ctr,TEM-1 counter,VIM-2 inh conf
CNC(=S)N/N=C/c1cc(Br)cc(Br)c1O,4.0,0.7,28.1,-0.7,12.6,14.3,/,/,/,/
CSc1ccccc1NC(=O)CN(C)C(=O)COc1cccc2cccnc12,4.0,/,1.6,/,4.7,7.0,/,/,/,/
Cc1ccc(C(=O)N2CCN(S(=O)(=O)c3sc(C(=O)O)c(C)c3C(=O)O)CC2)s1,2.1,/,-1.9,/,-0.5,5.4,/,/,/,/
CCCCCCn1cc(C(=O)O)c(=O)c2cc(F)c(N3CCN(C)CC3)cc21,-0.1,1.6,3.9,16.3*,0.6,7.6,-1.3,7.3,-1.4,18.9*
COc1ccc(Cl)cc1NC(=O)C1CCN(C(=O)Nc2ccccc2)CC1,1.1,/,-0.7,/,5.2,2.0,/,/,/,/
C=CCNc1nnc(SCC(=O)N2CCC(C(N)=O)CC2)s1,5.2,/,2.5,/,0.0,-1.7,/,/,/,/
CCCc1nc2oc3c(NCCN(C)C)ncnc3c2c2c1CCCC2,6.1,-0.1,-11.5,6.3,1.0,8.4,/,/,/,/
COc1ccc(C)cc1Nc1cc(C)nc2nc(C)nn12,0.6,-4.0,-7.0,26.3*,-3.0,6.3,-2.1,-0.8,-6.4,39.7*
CN(C)c1ccc(-c2nnc(-c3ccccc3F)o2)cc1,16.6,-1.9,2.7,1.7,-3.0,5.0,/,/,/,/
ClC(Cl)(Cl)c1nc(N/N=C/c2ccncc2)c2ccccc2n1,-0.3,-3.7,-17.6,34.0*,-14.3,-15.2,-2.9,-4.1,-5.6,64.8*
CSc1nc(SCC(=O)O)c2c3c(sc2n1)COC(C)(C)C3,2.5,-3.7,2.3,16.8*,10.2,11.0,-3.2,43.3*,-6.0,24.6*
Cn1c(CCN2CCN(c3ccccn3)CC2)nc2cc(NC(=O)COc3ccccc3)ccc21,5.7,-1.0,4.7,-1.9,2.8,7.2,/,/,/,/
CC(C)C(=O)Nc1nnc(SCC(=O)NCc2cccs2)s1,-0.6,-3.0,-5.8,13.9*,1.9,10.3,-2.7,41.1*,-5.1,26.3*
COC(=O)c1ccccc1Nc1cc(C)nc2nc(C)nn12,2.0,-0.6,-2.0,13.0*,0.3,7.6,-3.3,2.2,-5.4,29.3*
CC(C)(C)[C@@H]1COC(=O)[C@@H](Cc2ccc(F)cc2)C/C=C\C[C@H](CC(=O)N(CCO)Cc2ccccc2)C(=O)N1,6.5,/,2.7,/,6.6,7.2,/,/,/,/
CCc1cc(=O)oc2cc(C)cc(OC(C)C(=O)NCCCn3ccnc3)c12 (configuration not stated),4.9,-3.2,-3.2,36.5*,0.0,0.1,-3.3,-8.9,-4.0,49.2*
CC1CCC(NC(=O)CSc2nncn2C)CC1 (configuration not stated),2.9,/,-7.0,/,0.5,3.2,/,/,/,/
CNC(=O)c1c(NC(=O)c2ccc(S(=O)(=O)N3CCCCC3C)cc2)sc2c1CCN(C)C2 (configuration not stated),-1.1,2.6,2.8,22.1*,8.3,7.1,-3.0,1.8,-6.5,29.9*
Cc1c(C)c2ccc(OCC(=O)Nc3cccnc3)c(C)c2oc1=O,4.5,-2.7,10.1,12.3*,3.0,8.9,-2.4,-1.3,-13.7,20.9*
O=C(Nc1ccccc1C(=O)Nc1ccncc1)c1cccc([N+](=O)[O-])c1,0.1,-1.5,-1.8,13.5*,5.5,6.3,-3.1,-10.5,-5.0,25.4*
COc1cc(OC)c2c(=O)c(OC)c(-c3ccc(OC)c(OC)c3)oc2c1,-8.8,-2.0,-0.2,16.1*,2.7,2.4,-1.6,-6.0,-2.6,35.2*
CC(Oc1ccc2c(c1)c1ccnc3c4ccccc4c(=O)n2c13)C(=O)NCCN1CCOCC1 (configuration not stated),-5.0,-1.8,2.5,26.8*,-7.0,1.1,-2.4,-7.7,-7.6,36.5*
O=C1c2ccccc2C(=O)N1c1cccc2cccnc12,0.0,-3.5,8.9,14.1*,1.4,2.1,-2.6,-1.0,-3.3,3.4
COc1cc2c(cc1OC)C(C)N(C(=O)c1ccc(Cl)c(S(=O)(=O)N3CCCCC3)c1)CC2 (configuration not stated),6.2,-1.4,2.6,-0.5,2.2,7.3,/,/,/,/
COc1ccc(C2=Nn3c(nnc3-c3ccncc3)SC2)cc1OC,7.4,0.6,8.0,63.9*,2.5,0.2,-2.1,0.1,-4.4,75.2*
SMILES,pPAFAH inh,IMP-1 inh-1,PAFAH2 FP inh,VIM-2 inhibitor,PAFAH1B2 FP inh,PAFAH1B3 FP inh,IMP-1 inh-2,VIM-2 FRET ctr,TEM-1 counter,VIM-2 inh conf
O=C1NC(=Nc2ccccc2)SC1Cc1ccccc1 (configuration not stated),4.1,-2.1,/,0.2,/,/,/,/,/,/
CC1=CC(=O)C(C(C)C)=C/C1=C(\c1cc(C(C)C)c(OP(=O)(O)O)cc1C)c1ccccc1C(=O)O,6.6,-1.8,9.7,18.4*,-1.0,-2.9,-2.0,31.7*,-3.4,25.2*
O=C1c2cccc3cccc(c23)C(=O)N1c1nncs1,4.1,-0.1,4.8,12.9*,2.6,5.9,-2.8,4.1,-3.2,24.4*
N#CCSc1nc2cc(C(=O)N3CCC(C(N)=O)CC3)ccc2c2nc3ccccc3n12,16.2,-1.2,9.9,24.3*,-3.8,9.4,-2.3,1.2,-3.7,40.0*
CCCCc1n[nH]c(=S)n1Cc1ccc(C)cc1,-1.8,-0.8,-4.4,23.4*,11.2,6.8,-2.5,37.3*,-3.3,25.7*
O=CN1c2ccccc2CSc2ccccc21,3.1,/,/,/,/,/,/,/,/,/
O=[N+]([O-])c1ccc(CSc2ccc(S(=O)(=O)N3CCCC3)cn2)cc1,3.6,/,-4.7,/,8.3,3.8,/,/,/,/
Cc1cc(C(F)(F)F)c(C#N)c(SCC(=O)Nc2nc3cc(Br)ccc3s2)n1,-1.3,0.8,-54.0,-2.2,-28.5,-57.3,/,/,/,/
COc1cccc(CNC(=O)CSc2nc3c(oc4ccccc43)c(=O)n2CC2CCCO2)c1 (configuration not stated),2.9,/,-0.4,/,4.4,3.9,/,/,/,/
COC(=O)c1ccc(N2CCCCC2)c(NS(=O)(=O)c2ccc(C)cc2)c1,-1.1,-1.5,1.5,-1.3,3.3,4.2,/,/,/,/
CCSC1=N/C(=C\c2ccc3c(c2)OCO3)C(=O)S1,-2.5,-0.6,17.1,-1.2,0.0,-5.3,/,/,/,/
Nc1nc(NCCCN2CCOCC2)nc(Nc2cccc(Cl)c2)c1[N+](=O)[O-],12.0,-0.5,-1.1,28.8*,4.9,15.7,-3.4,0.1,-7.1,49.5*

# Assay outcomes as filed in PubChem BioAssay.
